The results in this text go back to article PMC4980077 (The FEBS journal, 2016).

One assay concerns PKA-Cα. As to the kind of experiment: 32P phosphorylation. Type of assay: biochemical. The note with it: PKA-Cα 20 nM, pH 7.5; n = 3. In a few lines: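 Substrate was His-tagged human smAKAP (wild type, or S66D with PKA-Cα) at 10 μM. It was incubated with 20 nM recombinant kinase in 50 mM MOPS pH 7.5 containing 10 mM MgCl2, 200 μM ATP and [32P]ATP. Aliquots were quenched in 30% acetic acid at 0, 5, 10 and 15 min. Results are means ± SD of 3 independent experiments.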

Another assay relates to PKA-RIβ. In words: Confocal colocalization with PKA-RIβ-mKO2 in HeLa cells. The class given is cell-based. The following applies: for localization of PKA-RIβ on co-transfection: phosphomimetic mutant + PKA-RIβ-mKO2. In a few lines: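 HeLa cells co-expressed GFP-tagged smAKAP (wild type, S66E or S66D) with mKO2-tagged PKA-RIα or RIβ. Cells were washed in ice-cold PBS, fixed in ice-cold 4% formaldehyde in PBS, washed twice and imaged by confocal microscopy through a 63× oil objective. Stimulated cells received calyculin A plus 8-CPT-cAMP and were imaged live.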

The next assay relates to PKA-RIα. In words: Confocal colocalization with PKA-RIα in HeLa cells. The following applies: phosphomimetic mutant + PKA-RIα-mKO2. Type of assay: cell-based.

B1: smAKAP-S66D: recombinant smAKAP with Ser66 mutated to an aspartic acid (protein, UniProt Q9BSF0 2-95, looked up, variant S66D)
Small membrane A-kinase …: GCMKSKQTFPFPTIYEGEKQHESEEPFMPEERCLPRMASPVNVKEEVKEPPGTNTVILEYAHRLDQDILCDALQQWACNNIKYHDIPYIESEGP
With B1, the “phosphorylation by PKA” value with PKA-Cα was “no detectable levels of phosphorylation”.

B2: smAKAP-S66D-GFP: phosphomimetic mutant GFP fusion (protein, UniProt Q9BSF0 2-95, looked up, variant S66D)
Small membrane A-kinase …: GCMKSKQTFPFPTIYEGEKQHESEEPFMPEERCLPRMASPVNVKEEVKEPPGTNTVILEYAHRLDQDILCDALQQWACNNIKYHDIPYIESEGP
modifications: GFP fusion
Turning to B2, in the assay on PKA-RIβ, the “localization of PKA-RIβ on co-transfection” value was “predominantly resided in the cytoplasm”. Moreover, the “localization of PKA-RIα on co-transfection” value in the assay on PKA-RIα is “predominantly resided in the cytoplasm”.

B3: smAKAP-S66E-GFP: phosphomimetic mutant GFP fusion (protein, UniProt Q9BSF0 2-95, looked up, variant S66E)
Small membrane A-kinase …: GCMKSKQTFPFPTIYEGEKQHESEEPFMPEERCLPRMASPVNVKEEVKEPPGTNTVILEYAHRLEQDILCDALQQWACNNIKYHDIPYIESEGP
modifications: GFP fusion
Regarding B3, the “localization of PKA-RIβ on co-transfection” value with PKA-RIβ is on record as “predominantly resided in the cytoplasm”. In addition, in the assay with PKA-RIβ (transfected, confocal, unstimulated), the “colocalization with PKA-RIβ-mKO2” value is reported as “no colocalization occurs”. Besides, in the assay with PKA-RIα, the “localization of PKA-RIα on co-transfection” value is “predominantly resided in the cytoplasm”.
